An excerpt weighted towards active compounds, which were near 4.3% of everything screened.
UBC13 inh: UBC13 polyubiquitin chain formation inhibitors, primary screen, biochemical, TR-FRET, uHTS | Ubiquitin-conjugating enzyme E2 N (Homo sapiens), P61088 | inhibition, % at 20 µM | 330,000 tested, 0.47% active | AID 485273, 2010; in the data active = inhibition above about 45%, passing the limit was not always enough; inconclusive = no clear call, values can overlap the other calls
UBC9 SUMO inh: inhibitors of in vitro SUMOylation cascade, primary screen, biochemical, HTRF, uHTS | inhibition, % at 35 µM | 290,000 tested, 0.36% active | HTRF SUMOylation assay, SAE1/SAE2 + UBC9 | SUMO-conjugating enzyme UBC9 (Homo sapiens), P63279; in the data active = inhibition above about 50%, passing the limit was not always enough; inconclusive = no clear call, values can overlap the other calls
PREPL inh: PREPL enzyme inhibitors, primary screen, biochemical, fluorescence polarization; Prolyl endopeptidase-like (Homo sapiens), Q4J6C6; recombinant PREPL, fluorescence polarization activity-based probe; inhibition, % at 5.96 µM; 320,000 tested, 0.68% active; AID 2751, 2010; in the data active = inhibition above about 43%;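 note: 0% = enzyme with DMSO and 100% = wells lacking enzyme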
Rin1 Abl inh: inhibitors of Rin1-Abl protein binding, primary screen, biochemical, TR-FRET | Tyrosine-protein kinase ABL1 (Homo sapiens) + Ras and Rab interactor 1 (Homo sapiens), … | inhibition, % at 7.35 µM | 360,000 tested, 0.4% active | AID 588664, 2011; in the data active = inhibition above about 5%, passing the limit was not always enough
Target sequence (P00519 whole entry, looked up): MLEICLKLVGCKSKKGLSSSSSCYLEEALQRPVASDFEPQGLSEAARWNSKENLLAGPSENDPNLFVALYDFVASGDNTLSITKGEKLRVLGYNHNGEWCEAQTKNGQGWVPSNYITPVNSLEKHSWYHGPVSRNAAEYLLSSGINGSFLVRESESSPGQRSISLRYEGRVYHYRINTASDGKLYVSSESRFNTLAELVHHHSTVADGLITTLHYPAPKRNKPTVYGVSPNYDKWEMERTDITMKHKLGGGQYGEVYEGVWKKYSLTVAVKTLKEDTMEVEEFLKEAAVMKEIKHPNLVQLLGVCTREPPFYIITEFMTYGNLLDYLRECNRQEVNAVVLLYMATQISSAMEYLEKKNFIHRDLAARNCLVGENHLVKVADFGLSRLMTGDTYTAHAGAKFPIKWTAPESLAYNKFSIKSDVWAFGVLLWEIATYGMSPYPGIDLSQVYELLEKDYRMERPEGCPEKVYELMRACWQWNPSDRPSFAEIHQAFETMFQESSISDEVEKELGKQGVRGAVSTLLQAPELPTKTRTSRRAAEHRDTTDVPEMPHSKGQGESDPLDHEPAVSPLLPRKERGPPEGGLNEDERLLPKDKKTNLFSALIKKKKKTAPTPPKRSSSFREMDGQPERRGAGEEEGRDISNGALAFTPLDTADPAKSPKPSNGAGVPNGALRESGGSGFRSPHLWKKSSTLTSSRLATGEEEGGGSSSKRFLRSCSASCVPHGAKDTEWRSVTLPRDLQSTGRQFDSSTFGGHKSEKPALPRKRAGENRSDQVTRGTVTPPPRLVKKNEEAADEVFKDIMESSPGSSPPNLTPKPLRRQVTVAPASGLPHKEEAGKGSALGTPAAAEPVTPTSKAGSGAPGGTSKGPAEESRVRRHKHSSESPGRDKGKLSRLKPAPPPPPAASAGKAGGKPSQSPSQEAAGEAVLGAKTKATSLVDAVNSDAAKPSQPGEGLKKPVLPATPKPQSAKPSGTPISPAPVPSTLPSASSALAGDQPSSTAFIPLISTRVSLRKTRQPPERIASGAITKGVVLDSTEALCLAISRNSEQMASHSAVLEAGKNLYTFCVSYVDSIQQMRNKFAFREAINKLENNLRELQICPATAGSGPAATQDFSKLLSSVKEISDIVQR
Target sequence (Q13671 whole entry, looked up): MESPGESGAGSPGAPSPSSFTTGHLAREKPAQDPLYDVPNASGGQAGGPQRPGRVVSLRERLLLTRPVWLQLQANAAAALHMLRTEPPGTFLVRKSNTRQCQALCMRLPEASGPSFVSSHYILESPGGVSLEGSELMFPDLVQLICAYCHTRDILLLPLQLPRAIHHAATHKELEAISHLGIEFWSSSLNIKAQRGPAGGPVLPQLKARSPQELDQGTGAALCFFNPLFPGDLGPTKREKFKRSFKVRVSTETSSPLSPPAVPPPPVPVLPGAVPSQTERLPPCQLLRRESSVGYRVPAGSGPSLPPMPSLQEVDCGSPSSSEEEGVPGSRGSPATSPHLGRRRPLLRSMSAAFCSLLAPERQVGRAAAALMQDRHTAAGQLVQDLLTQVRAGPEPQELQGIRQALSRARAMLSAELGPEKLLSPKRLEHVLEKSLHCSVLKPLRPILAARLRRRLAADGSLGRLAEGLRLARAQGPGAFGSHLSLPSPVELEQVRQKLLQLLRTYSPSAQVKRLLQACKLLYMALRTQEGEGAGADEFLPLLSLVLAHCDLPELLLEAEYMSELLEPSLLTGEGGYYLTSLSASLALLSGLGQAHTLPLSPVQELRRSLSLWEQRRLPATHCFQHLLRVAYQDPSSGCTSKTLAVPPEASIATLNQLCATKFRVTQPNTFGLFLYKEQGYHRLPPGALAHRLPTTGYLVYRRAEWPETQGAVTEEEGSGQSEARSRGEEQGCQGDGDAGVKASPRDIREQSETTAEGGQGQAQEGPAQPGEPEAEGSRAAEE
ALR inh: inhibitors of human ALR sulfhydryl oxidase, primary screen, biochemical, H2O2 detection, HRP-luminol luminescence, single point; purified ALR, DTT oxidation; inhibition, % (concentration not given with the values); 290,000 tested, 3.8% active;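 active = mean replicate inhibition above about 79%, with every replicate also reaching it, limit read from the data; inconclusive = only one of the two criteria met; inactive = mean below limit and not every replicate reaching it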
RBBP9 inh: human RBBP9 inhibitors, primary screen, biochemical, fluorescence polarization, FP-Rh probe, HTS; inhibition, % at 7.94 µM; recombinant RBBP9; 220,000 tested, 0.2% active; AID 1515, 2009;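 active = inhibition above the campaign mean of all tested compounds plus 3 SD, cut at about 14% in these data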;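 note: plate controls were DMSO wells with RBBP9 for no effect and wells lacking RBBP9 protein for full effect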
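System: RBBP9 protein | Quantity: 2.5 µM RBBP9 dispensing solution, before mixing | Reagent: FP-Rh probe, 375 nM dispensing solution | Timing: Enzyme-compound preincubation 30 min, then probe labeling 45 min, 25 °C | Measured by: Fluorescence polarization | Read-out: % inhibition | Replication: One well per compound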
Casp3 UBC13 ctr: CASP3 inhibitor validation, counterassay for project on UBE2N polyubiquitination blockers, biochemical, one dose | shares compounds with UBC13 inh | Recombinant caspase-3, Caspase-Glo 3/7 luminescence, 60 min | inhibition, % at 20 µM | 1,400 tested, 4% active | AID 488856, 2010;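 active = mean inhibition across replicates above about 26%, limit read from the data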;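 note: plate controls were DMSO with caspase-3 for no effect and DMSO wells lacking enzyme for full effect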
UBC13 confirm: UBC13 polyubiquitination inhibitors, single-point retest, confirmation, biochemical, TR-FRET, single concentration. inhibition, % at 10 µM. shares compounds with UBC13 inh. AID 488859, 2010. 1,400 tested, 68% active; in the data active = inhibition above about 45%; inconclusive = no clear call, values can overlap the other calls
An asterisk follows results filed as active; ? = inconclusive; . = no result given.

SMILES	UBC13 inh	UBC9 SUMO inh	PREPL inh	Rin1 Abl inh	ALR inh	RBBP9 inh	Casp3 UBC13 ctr	UBC13 confirm
CCOC(=O)c1cc(-c2ccccc2)nc2c1c(C)nn2-c1ccccn1	62*	16	-6	0	.	-7	1	45
COc1ccc(CNn2c(C)nc3ccccc3c2=O)cc1	47*	30	4	3	-4	-2	-2	49*
CC(=O)N1CCN(CC(=O)c2ccc(Br)cc2)CC1	8	-3	4	1	.	2	.	.
CCC(C)c1ccc(NC(=S)NCc2ccccc2OC)cc1 (centres undefined)	.	14	.	-6	.	3	.	.
O=C(NC1CC1)c1ccc2c(c1)N(Cc1ccc(Cl)cc1)CCS2	26	-3	24	-1	29	.	.	.
O=c1c2ccccc2nc2n1C(CBr)CS2 (centres undefined)	3	13	-1	2	2	2	.	.
O=C(CNC(=O)C12CC3CC(CC(C3)C1)C2)N1CCN(S(=O)(=O)/C=C/c2ccccc2)CC1	-6	9	19	-1	-27	-6	.	.
O=C(OCn1ncc(Br)c(Br)c1=O)c1ccccc1Cl	-8	-96	16	-4	20	-9	.	.
CC1CCCCN1CCNC(=O)c1ccc2c(=O)n(Cc3ccc(Cl)cc3)c(=S)[nH]c2c1 (centres undefined)	49*	-17	-47	-1	4	.	-1	61*
Cc1cc(C)n2nc(SCC(=O)c3c(N)n(CC(C)C)c(=O)n(C)c3=O)nc2n1	3	-9	-7	-1	-5	-10	.	.
Cc1c(CCOC(=O)C2C3CC4CC(C3)CC2C4)sc[n+]1CC(=O)c1ccc(Br)cc1 (centres undefined)	47*	25	42	-1	-3	-12	4	75*
COc1cc(C(=O)Nc2nc3ccc(S(C)(=O)=O)cc3s2)cc(OC)c1C	47*	21	4	-9	1	-13	0	24
N#C/C(=C\c1cccc([N+](=O)[O-])c1)C(=O)NCc1ccc(Cl)cc1	.	7	.	-2	.	-3	.	.
Cc1cc(C)c(S(=O)(=O)Nc2ncn[nH]2)cc1C	0	12	1	4	18	.	.	.
COc1ccc(N2CCN(C(=O)CS(=O)Cc3nc(-c4ccc(OC)c(OC)c4)oc3C)CC2)cc1 (centres undefined)	5	0	13	3	-2	.	.	.
CCN(CC)CCNC(=O)c1cc2c(s1)-c1ccccc1SC2	50*	?	-13	-5	-5	.	-4	53*
CC1(C)Cc2c(sc(NC(=O)C(=O)NCCCN3CCOCC3)c2C(N)=O)CO1	83*	17	-3	-1	3	.	0	106*
CN(CC(=O)Nc1ccc(N2CCOCC2)cc1)C(=O)CSc1ccc(Br)cc1	-14	12	17	3	71	.	.	.
CCN(CC)S(=O)(=O)c1ccc(C(=O)NNC(=O)C2CCN(S(=O)(=O)c3ccc(Cl)cc3)CC2)cc1	78*	22	-3	-1	-2	-5	0	77*
COc1ccc(CCNC(=S)N2CCN(S(=O)(=O)c3ccccc3)CC2)cc1	2	.	-1	4	-1	.	.	.
CCN(CC)c1ccc(S(=O)(=O)N2CCCCC2)cc1NC(=O)C1CCC1	7	.	1	-2	-5	.	.	.
CCC(=O)NC(c1cccs1)c1cc(Cl)c2ccccc2c1O (centres undefined)	49*	.	8	3	35	.	-2	34
CCc1cccc(NC(=O)CSC2=NS(=O)(=O)c3ccccc32)c1	47*	16	-5	-2	99*	-1	0	25
COc1ccc(C(=O)NC(=S)NNC(=O)c2ccc(NC(C)=O)cc2)cc1Br	71*	-67	-7	-4	54	-7	1	104*
CCOC(=O)c1cc(-c2ccc(OC)cc2F)nc2c1c(C)nn2CCC#N	49*	11	-1	2	-2	-9	-3	44
SMILES	UBC13 inh	UBC9 SUMO inh	PREPL inh	Rin1 Abl inh	ALR inh	RBBP9 inh	Casp3 UBC13 ctr	UBC13 confirm
CCC(=O)c1cc2c(C)cc(=O)oc2c(C)c1O	45*	9	21	-3	-14	-4	-2	?
C#CCOCCOCCOCCNc1nc(N2CCOCC2)nc(N2CCN(C(=O)CCCCCCCCCCNC(=O)[C@@H]([C@H](C)CC)n3cc(CCCCCN)nn3)CC2)n1	70*	.	15	3	.	.	2	64*
Cc1cccc(N(C(=O)c2snc(C(N)=O)c2N)C(C(=O)NC2CCCC2)c2ccc(C)o2)c1 (centres undefined)	55*	4	11	0	.	.	1	39
CCOC(=O)C1=C(COC(=O)c2ncc(Cl)c(Cl)c2Cl)NC(=O)NC1C (centres undefined)	76*	.	-28	1	0	.	-2	87*
CCCCNC(=S)N=Nc1c(O)[nH]c2ccccc12	85*	-24	7	0	1	-1	2	102*
OCCNc1nc(Nc2cc(Cl)ccc2OC2CCCC2)nc(N2CCCC2)n1	52*	.	5	0	1	.	2	37
Cc1ccccc1OCC(O)CN1CCN(CCN2C(=O)c3cccc4cccc(c34)C2=O)CC1 (centres undefined)	50*	2	-17	-8	-5	4	0	76*
COC(=O)[C@@]12CCCCN1[C@H](c1ccc(-c3cc(C(C)=O)cs3)c(OC)c1)[C@H]1C(=O)N(C)C(=O)[C@H]12	52*	.	3	2	.	.	-6	36
O=C1c2cccc3cccc(c23)C(=O)N1CCc1ccccc1	51*	13	-1	-2	-2	-1	3	?
O=C(O)C1CSC(c2ccco2)N1 (centres undefined)	8	6	-3	2	-6	-2	.	.
Cc1ccc(CNC(=O)CSc2ncc(C(=O)Nc3ccccc3)c(=O)n2C)cc1	55*	.	-7	-2	1	.	95*	63*
O=C1c2ccccc2C(=O)C1(O)O	-52	.	15	.	-46	.	.	.
CC1CC(C)CN(CCCNC(=O)C2CCN(c3ncnc4c3sc3cccc(F)c34)CC2)C1 (centres undefined)	48*	14	31	.	-6	-3	-2	54*
CCN1CCN(CCCNC(=O)c2ccc3c(c2)NC(=O)/C(=C\c2cccc(C)c2)S3)CC1	55*	6	7	-6	-13	.	0	65*
C=CCn1c(SCC(=O)Nc2ccc(F)cc2)nc2ccccc2c1=O	-1	1	8	-3	-9	.	.	.
